From ChEMBL document CHEMBL1135790, “2-Substituted 4-(thio)chromenone 6-O-sulfamates: potent inhibitors of human steroid sulfatase” (J Med Chem, 2002) come the findings set out here.

pIC50, pKi: −log10 of the molar value.

Data set [1] in a line: Inhibition constant as dissociation constant of the noncovalent (STS) enzyme-inhibitor complex. It counts as ADME. The gist of the method:
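Human placental microsomes (about 10 mg/mL protein) preincubated with inhibitor dilutions in 0.1 M Tris-HCl pH 7.5 for 1-20 min. Free inhibitor removed with dextran-coated charcoal. Residual activity measured in the supernatant with 4-MUS (1.5 mM before mixing), 20 min at 37 °C, stopped with NaOH, ex 355/em 460 nm. kapp from double-exponential fits. KI and kinact from a double-reciprocal plot of kapp against inhibitor concentration.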

Data set [2] is described as follows: Rate constant of inactivation.
The target in data set [3] is T1, Steryl-sulfatase (Homo sapiens, UniProt P08842).
T1 sequence (P08842 whole entry): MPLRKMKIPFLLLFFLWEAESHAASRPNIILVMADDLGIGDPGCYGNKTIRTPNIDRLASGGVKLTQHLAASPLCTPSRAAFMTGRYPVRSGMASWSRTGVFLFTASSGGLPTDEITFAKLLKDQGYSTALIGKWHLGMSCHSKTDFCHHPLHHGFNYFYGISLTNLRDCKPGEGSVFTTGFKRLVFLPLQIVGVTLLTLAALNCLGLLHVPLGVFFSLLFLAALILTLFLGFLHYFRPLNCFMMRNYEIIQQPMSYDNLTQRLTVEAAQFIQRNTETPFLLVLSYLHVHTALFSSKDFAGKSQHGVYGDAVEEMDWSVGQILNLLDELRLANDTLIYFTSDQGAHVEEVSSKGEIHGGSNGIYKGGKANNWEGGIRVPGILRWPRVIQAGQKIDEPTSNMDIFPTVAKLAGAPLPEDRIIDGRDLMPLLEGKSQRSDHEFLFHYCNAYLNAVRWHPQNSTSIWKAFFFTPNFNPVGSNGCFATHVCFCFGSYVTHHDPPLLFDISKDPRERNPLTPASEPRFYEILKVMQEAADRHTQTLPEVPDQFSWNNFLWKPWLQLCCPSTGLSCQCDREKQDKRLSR
Kind of data set: Inhibitory activity against purified human steroid sulfatase (STS). In outline:
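Human STS from stably transfected recombinant CHO cells, microsomal fraction solubilized in Triton X-100 and purified by chromatography to >95%. Enzyme (0.6 units) mixed with 4-MUS, 0.75 mM before mixing, in 0.1 M Tris-HCl pH 7.5, 0.1% Triton. Compounds at graded concentrations from ethanol stocks (final ethanol ≤2%). Incubation 60 min, 37 °C. Stopped with 0.2 M NaOH. Fluorescence ex 355/em 448 nm. IC50 from nonlinear regression; mean of triplicates.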

A short description of data set [4]: Ratio of kinact (rate constant of inactivation) to that of KI (inhibition constant) indicates efficacy of irreversible inhibition.

Usually pKi stands for the negative decadic logarithm of the Ki, by convention in mol/L. A high value points to a small Ki. One may read the kinact as the maximal first-order rate at which the target is inactivated. As a reminder, the pIC50 is the negative decadic logarithm of the IC50, by convention in mol/L. The low end stands for a large IC50, the high end for a small IC50. In data set [1], `NS(=O)(=O)Oc1ccc2c(c1)C(=O)CC(C13CC4CC(CC(C4)C1)C3)O2` (centres undefined) had a pKi of 5.73. In addition, in data set [2], the kinact came to 0.017 s⁻¹. For the same compound, the pIC50 in data set [3] was 6.85.
The compound `NS(=O)(=O)Oc1ccc2c(c1)C(=O)CC(C1CCCCC1)O2` (centres undefined) showed a negative-log IC50 (pIC50) in data set [3] of 6.55.
In data set [3], `NS(=O)(=O)Oc1ccc2oc(CCc3ccccc3)cc(=O)c2c1` had a negative logarithm of the IC50 (pIC50) of 6.72.
On the same count and under the same terms, next, `NS(=O)(=O)Oc1ccc2oc(Cc3ccccc3)cc(=O)c2c1`: 5.79.
`NS(=O)(=O)Oc1ccc2sc(-c3ccccc3)cc(=O)c2c1` had a pIC50 in data set [3] of 7.21.
`CC(C)(C)c1cc(=O)c2cc(OS(N)(=O)=O)ccc2s1` had a pIC50 in data set [3] of 8.25.
In data set [1], `NS(=O)(=O)Oc1ccc2c(=O)cc(C3CCCCC3)oc2c1` gave a pKi of 4.62. Also, the kinact in data set [2] is 0.02 s⁻¹. The pIC50 in data set [3] is 5.20.
Take `NS(=O)(=O)Oc1ccc2oc(/C=C/c3ccccc3)cc(=O)c2c1`: the pIC50 in data set [3] was 5.79.
Compound `CCCc1cc(=O)c2cc(OS(N)(=O)=O)ccc2o1` showed a pIC50 in data set [3] of 6.14.
The compound `NS(=O)(=O)Oc1ccc2oc(C3CCCCCCCCCCC3)cc(=O)c2c1` gave a negative-log Ki (pKi) in data set [1] of 5.96. The kinact in data set [2] came to 0.04 s⁻¹. Moreover, the pIC50 in data set [3] was 7.35.
In data set [3], `NS(=O)(=O)Oc1ccc2c(c1)C(=O)CC(c1ccccc1)O2` (centres undefined) gave a pIC50 of 5.59.
For the compound `CC1(C)C(c2cc(=O)c3cc(OS(N)(=O)=O)ccc3o2)C1(C)C`, the pIC50 in data set [3] was 7.35. Compared with the last compound, the pIC50 is 1.76 log units higher.
As to `CC(C)(C)c1cc(=O)c2cc(OS(N)(=O)=O)ccc2o1`, in data set [1], the pKi was 6.05. The maximal inactivation rate constant (kinact) in data set [2] was 0.07 s⁻¹. The negative-log IC50 (pIC50) in data set [3] is 7.66.
Turning to `NS(=O)(=O)Oc1ccc2oc(-c3ccccc3)cc(=O)c2c1`, the pIC50 in data set [3] is 6.17.
Same read-out and setting: the result for `CCCc1cc(=O)c2ccc(OS(N)(=O)=O)cc2o1` reads less than 4.00.
In turn, `NS(=O)(=O)Oc1ccc2oc(C3C4CC5CC3CC5C4)cc(=O)c2c1` (centres undefined) gave a negative logarithm of the Ki (pKi) in data set [1] of 6.66. Moreover, in data set [2], the kinact amounted to 0.042 s⁻¹. For the same compound, the negative-log IC50 (pIC50) in data set [3] was 7.96.
In turn, `NS(=O)(=O)Oc1ccc2c(=O)c(C3CCCCC3)coc2c1` showed a pKi in data set [1] of 5.92. In addition, in data set [2], the kinact was 0.07 s⁻¹. This compound also showed a pIC50 in data set [3] of 7.30.
Consider `NS(=O)(=O)Oc1ccc2c(=O)c(-c3ccccc3)coc2c1`, for which the pIC50 in data set [3] is 6.36.
Turning to `CCCCCCCCCc1cc(=O)c2cc(OS(N)(=O)=O)ccc2o1`, the pKi in data set [1] was 5.77. The kinact in data set [2] came to 0.006 s⁻¹. The compound also gave a pIC50 in data set [3] of 6.39. Moreover, the “K inact/Ki” value in data set [4] is recorded as 0.35 10e4 M-1 s-1.
With `CCCCCCCCC(C)(C)c1cc(=O)c2cc(OS(N)(=O)=O)ccc2o1`, the pIC50 in data set [3] is 7.11.
Same read-out and setting: next, `NS(=O)(=O)Oc1ccc2c(c1)C(O)CC(C13CC4CC(CC(C4)C1)C3)O2` (centres undefined): 6.54.
`NS(=O)(=O)Oc1ccc2oc(C3CCCCC3)cc(=O)c2c1`: the pKi in data set [1] is 6.00. Also, the kinact in data set [2] is 0.035 s⁻¹. In addition, in data set [3], the pIC50 is 7.21.
The like results for `NS(=O)(=O)Oc1ccc2sc(C34CC5CC(CC(C5)C3)C4)cc(=O)c2c1` were, in that order, 6.68, 0.115 s⁻¹ and 9.47.
The like results for `NS(=O)(=O)Oc1ccc2c(c1)CCC(C1CCCCC1)O2` (centres undefined) were, in that order, 4.49, 0.016 s⁻¹ and 4.95.
The compound `NS(=O)(=O)Oc1ccc2c(c1)C(O)CC(C1CCCCC1)O2` (centres undefined) gave a pKi in data set [1] of 4.27. Moreover, in data set [2], the kinact was determined as 0.018 s⁻¹. The pIC50 in data set [3] was 4.61.
In the case of `NS(=O)(=O)Oc1ccc2oc(C3CCCC3)cc(=O)c2c1`, in data set [1], the pKi was 6.14. Besides, the inactivation rate constant (kinact) in data set [2] stood at 0.011 s⁻¹. In data set [3], this compound had a pIC50 of 6.87.
As for `CCCCCC12CCC(c3cc(=O)c4cc(OS(N)(=O)=O)ccc4o3)(CC1)CC2`, in data set [1], the pKi is 6.30. Besides, the kinact in data set [2] was determined as 0.074 s⁻¹. In data set [3], this compound showed a pIC50 of 7.96.
